{
  "source": "ChEMBL document CHEMBL5696442",
  "about": "“Discovery of type II inhibitors of TGFβ-activated kinase 1 (TAK1) and mitogen-activated protein kinase kinase kinase kinase 2 (MAP4K2)” (J Med Chem, 2015)",
  "key": {"[1]": {"assay": "AUC last in Swiss albino mouse at 10 mg/kg, po measured upto 24 hrs by LC/MS/MS analysis", "type": "ADME, organism-based", "settings": "in vivo"}, "[2]": {"target": "Casein kinase II subunit alpha (Homo sapiens) (UniProt P68400)", "sequence (P68400 whole entry, looked up, the tested form may be a part)": "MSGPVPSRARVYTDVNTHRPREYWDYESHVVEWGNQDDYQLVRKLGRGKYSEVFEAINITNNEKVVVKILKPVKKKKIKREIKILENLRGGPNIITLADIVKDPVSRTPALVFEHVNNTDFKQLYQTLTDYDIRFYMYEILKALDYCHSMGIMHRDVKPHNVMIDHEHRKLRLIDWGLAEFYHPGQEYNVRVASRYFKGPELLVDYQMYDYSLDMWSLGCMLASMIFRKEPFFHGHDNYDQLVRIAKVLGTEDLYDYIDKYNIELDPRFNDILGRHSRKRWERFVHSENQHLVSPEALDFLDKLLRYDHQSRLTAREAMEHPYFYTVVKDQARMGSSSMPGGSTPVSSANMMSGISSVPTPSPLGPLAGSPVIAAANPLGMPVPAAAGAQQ", "assay": "Inhibition of CK2a1 Protein Kinase Domain in human A-375 cells at 0.5 uM by KiNativ Profiling analysis relative to control", "type": "cell-based", "method_in_brief": "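Live A375 melanoma cells were treated with compound at 5 or 0.5 μM. The cells were then lysed, and the lysates were labeled with a lysine-reactive ATP or ADP-biotin acyl probe (KiNativ). Inhibition is the compound's protection of each kinase labeling-site peptide from probe labeling, relative to untreated control.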"}, "[3]": {"target": "T1, Mitogen-activated protein kinase 13 (Homo sapiens) (UniProt O15264)", "T1 sequence (whole entry)": "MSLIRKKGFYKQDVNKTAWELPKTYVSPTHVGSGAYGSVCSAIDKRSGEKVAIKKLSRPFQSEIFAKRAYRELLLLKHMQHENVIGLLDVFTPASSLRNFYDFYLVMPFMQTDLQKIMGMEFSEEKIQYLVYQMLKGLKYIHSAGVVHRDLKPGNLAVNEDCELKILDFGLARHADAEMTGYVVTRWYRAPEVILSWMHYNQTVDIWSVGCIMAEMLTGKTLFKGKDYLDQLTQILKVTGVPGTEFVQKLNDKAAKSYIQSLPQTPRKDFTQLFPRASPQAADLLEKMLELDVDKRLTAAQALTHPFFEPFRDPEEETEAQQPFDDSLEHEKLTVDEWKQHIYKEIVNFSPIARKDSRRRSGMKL", "assay": "Inhibition of p38 delta Lys2 labeling site in human A-375 cells at 0.5 uM by KiNativ Profiling analysis relative to control", "type": "cell-based"}, "[4]": {"target": "Serine/threonine-protein kinase WNK2 (Homo sapiens) (UniProt Q9Y3S1)", "sequence (Q9Y3S1 whole entry)": "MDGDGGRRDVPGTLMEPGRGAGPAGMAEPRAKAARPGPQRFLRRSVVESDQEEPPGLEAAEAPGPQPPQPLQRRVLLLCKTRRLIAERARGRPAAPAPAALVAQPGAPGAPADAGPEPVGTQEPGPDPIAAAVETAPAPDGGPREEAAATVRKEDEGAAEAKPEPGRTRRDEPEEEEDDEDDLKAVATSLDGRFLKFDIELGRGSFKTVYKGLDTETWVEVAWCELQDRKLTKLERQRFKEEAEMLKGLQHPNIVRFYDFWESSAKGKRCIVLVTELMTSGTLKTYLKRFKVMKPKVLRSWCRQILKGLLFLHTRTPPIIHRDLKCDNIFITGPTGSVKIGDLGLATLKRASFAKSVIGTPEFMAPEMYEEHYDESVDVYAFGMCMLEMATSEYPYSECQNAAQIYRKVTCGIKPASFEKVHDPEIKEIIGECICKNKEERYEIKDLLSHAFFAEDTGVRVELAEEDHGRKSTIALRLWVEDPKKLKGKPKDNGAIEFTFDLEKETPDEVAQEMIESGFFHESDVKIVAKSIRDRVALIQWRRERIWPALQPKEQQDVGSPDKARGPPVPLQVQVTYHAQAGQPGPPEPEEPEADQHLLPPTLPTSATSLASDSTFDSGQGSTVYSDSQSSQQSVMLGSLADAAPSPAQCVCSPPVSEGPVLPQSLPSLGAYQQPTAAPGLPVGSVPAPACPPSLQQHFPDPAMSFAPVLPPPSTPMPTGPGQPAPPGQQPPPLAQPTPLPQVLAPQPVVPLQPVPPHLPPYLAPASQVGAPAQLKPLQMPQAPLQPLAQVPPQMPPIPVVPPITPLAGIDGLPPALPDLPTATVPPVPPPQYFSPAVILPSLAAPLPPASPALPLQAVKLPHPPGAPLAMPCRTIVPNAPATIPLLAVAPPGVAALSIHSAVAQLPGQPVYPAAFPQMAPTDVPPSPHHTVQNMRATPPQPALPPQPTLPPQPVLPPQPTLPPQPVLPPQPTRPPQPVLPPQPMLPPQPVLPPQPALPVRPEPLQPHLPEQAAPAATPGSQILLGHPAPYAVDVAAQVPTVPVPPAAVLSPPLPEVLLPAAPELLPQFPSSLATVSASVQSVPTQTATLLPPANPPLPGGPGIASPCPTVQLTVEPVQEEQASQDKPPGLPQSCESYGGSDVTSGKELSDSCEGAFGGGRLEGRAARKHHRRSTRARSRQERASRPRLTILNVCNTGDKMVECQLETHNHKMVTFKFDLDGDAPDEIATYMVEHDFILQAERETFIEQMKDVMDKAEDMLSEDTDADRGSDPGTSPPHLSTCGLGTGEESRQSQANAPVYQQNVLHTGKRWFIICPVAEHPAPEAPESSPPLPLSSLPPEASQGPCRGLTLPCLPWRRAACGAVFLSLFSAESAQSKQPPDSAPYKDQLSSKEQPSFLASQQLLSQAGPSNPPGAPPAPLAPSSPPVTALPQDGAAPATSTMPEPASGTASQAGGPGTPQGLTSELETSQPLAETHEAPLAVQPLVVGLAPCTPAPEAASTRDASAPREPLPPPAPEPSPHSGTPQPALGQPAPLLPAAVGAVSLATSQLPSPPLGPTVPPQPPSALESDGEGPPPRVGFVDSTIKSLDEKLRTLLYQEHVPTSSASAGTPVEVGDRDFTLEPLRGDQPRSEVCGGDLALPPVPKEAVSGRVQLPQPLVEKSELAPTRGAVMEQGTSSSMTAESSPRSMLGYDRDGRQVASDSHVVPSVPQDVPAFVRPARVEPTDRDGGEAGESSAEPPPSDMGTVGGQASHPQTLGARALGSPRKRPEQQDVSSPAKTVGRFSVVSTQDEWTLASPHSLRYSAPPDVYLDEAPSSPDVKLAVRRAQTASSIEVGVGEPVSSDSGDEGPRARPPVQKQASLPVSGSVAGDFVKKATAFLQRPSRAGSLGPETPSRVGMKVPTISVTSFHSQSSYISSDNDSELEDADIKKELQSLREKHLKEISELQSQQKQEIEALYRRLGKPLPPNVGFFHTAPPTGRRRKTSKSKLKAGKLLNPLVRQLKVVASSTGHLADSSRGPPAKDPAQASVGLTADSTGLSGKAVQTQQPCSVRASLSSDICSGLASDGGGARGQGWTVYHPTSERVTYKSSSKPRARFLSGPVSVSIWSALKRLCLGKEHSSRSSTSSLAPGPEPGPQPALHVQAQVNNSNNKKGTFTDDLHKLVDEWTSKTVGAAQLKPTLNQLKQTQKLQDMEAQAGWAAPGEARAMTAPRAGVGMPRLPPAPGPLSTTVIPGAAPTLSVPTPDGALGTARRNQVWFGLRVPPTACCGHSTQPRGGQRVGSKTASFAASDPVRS", "assay": "Inhibition of Wnk2 Lys2 labeling site in human A-375 cells at 0.5 uM by KiNativ Profiling analysis relative to control", "type": "cell-based"}, "[5]": {"target": "T2, Aurora kinase A (Homo sapiens) (UniProt O14965)", "T2 sequence (whole entry)": "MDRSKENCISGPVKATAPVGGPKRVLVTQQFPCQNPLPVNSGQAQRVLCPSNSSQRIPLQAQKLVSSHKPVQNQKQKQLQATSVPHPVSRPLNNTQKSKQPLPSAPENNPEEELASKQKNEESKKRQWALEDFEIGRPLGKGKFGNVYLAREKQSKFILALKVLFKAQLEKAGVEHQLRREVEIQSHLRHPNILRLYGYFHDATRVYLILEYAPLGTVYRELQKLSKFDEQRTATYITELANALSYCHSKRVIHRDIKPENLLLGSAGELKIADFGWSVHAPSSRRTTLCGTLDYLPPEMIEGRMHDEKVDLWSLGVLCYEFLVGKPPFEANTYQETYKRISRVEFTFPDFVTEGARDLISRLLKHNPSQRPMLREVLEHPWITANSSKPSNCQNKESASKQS", "assay": "Inhibition of AurA ATP Loop labeling site in human A-375 cells at 0.05 uM by KiNativ Profiling analysis relative to control", "type": "cell-based"}, "[6]": {"target": "Mitogen-activated protein kinase 9 (Homo sapiens, UniProt P45984)", "sequence (P45984 whole entry, looked up)": "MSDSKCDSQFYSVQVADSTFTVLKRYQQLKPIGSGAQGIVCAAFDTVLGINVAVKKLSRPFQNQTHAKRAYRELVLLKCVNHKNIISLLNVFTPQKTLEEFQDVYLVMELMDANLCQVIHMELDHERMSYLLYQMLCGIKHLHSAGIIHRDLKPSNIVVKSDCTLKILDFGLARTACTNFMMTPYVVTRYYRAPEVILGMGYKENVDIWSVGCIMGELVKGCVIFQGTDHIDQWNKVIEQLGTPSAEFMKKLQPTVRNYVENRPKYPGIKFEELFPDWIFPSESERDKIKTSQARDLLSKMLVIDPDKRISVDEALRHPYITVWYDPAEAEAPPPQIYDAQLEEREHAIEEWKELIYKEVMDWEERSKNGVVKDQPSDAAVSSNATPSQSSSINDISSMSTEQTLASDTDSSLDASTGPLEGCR", "assay": "Inhibition of JNK2 Lys2 labeling site in human A-375 cells at 0.05 uM by KiNativ Profiling analysis relative to control", "type": "cell-based"}, "[7]": {"target": "T3, Serine/threonine-protein kinase 3 (Homo sapiens) (UniProt Q13188)", "T3 sequence (whole entry)": "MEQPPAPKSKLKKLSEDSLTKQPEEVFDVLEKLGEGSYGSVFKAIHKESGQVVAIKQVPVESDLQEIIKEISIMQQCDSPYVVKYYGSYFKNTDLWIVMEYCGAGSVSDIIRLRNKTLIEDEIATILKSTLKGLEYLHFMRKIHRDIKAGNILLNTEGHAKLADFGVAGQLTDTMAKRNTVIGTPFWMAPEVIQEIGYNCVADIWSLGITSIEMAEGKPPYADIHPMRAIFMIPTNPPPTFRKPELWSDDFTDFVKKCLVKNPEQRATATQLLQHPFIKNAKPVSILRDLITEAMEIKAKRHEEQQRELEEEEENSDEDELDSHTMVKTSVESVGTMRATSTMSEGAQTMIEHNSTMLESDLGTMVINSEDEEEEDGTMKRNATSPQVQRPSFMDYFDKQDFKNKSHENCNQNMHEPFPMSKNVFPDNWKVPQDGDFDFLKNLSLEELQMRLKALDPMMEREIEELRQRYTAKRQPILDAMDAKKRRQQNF", "assay": "Inhibition of MST2 Lys2 labeling site harbouring DIKAGNILLNTEGHAK in human A-375 cells at 0.05 uM by KiNativ Profiling analysis relative to control", "type": "cell-based"}, "[8]": {"target": "T4, Serine/threonine-protein kinase TBK1 (Homo sapiens) (UniProt Q9UHD2)", "T4 sequence (whole entry)": "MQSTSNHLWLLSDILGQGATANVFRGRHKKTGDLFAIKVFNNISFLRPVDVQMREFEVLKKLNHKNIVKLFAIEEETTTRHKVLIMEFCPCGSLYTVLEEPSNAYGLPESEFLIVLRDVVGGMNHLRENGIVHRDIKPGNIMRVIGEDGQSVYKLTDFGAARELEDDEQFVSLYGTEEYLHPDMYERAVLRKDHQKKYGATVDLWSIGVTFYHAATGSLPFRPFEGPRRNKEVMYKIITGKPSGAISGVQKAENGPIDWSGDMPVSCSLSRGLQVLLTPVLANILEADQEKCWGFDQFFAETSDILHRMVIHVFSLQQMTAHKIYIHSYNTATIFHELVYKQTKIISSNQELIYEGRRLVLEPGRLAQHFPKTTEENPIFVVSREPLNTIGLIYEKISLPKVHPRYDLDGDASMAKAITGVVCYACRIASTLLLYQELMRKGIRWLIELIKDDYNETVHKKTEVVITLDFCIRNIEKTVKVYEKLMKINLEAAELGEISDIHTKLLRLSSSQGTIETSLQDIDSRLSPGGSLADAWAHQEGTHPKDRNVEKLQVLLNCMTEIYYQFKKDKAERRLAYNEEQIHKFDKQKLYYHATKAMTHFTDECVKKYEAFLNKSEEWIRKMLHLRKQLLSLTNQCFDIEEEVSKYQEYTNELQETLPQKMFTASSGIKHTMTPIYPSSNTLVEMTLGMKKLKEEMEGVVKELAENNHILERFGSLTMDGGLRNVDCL", "assay": "Inhibition of TBK1 Lys1 labeling site in human A-375 cells at 0.05 uM by KiNativ Profiling analysis relative to control", "type": "cell-based"}},
  "data": [
    {"smiles": "CCN1CCN(Cc2ccc(NC(=O)c3ccc(C)c(Oc4ccnc5[nH]ccc45)c3)cc2C(F)(F)F)CC1", "values": [
      {"measurement": "AUClast", "setting": "[1]", "value": 1369, "unit": "ng·h/mL"},
      {"measurement": "inhibition", "setting": "[2]", "value": 2, "unit": "%"},
      {"measurement": "inhibition", "setting": "[3]", "value": 86.2, "unit": "%"},
      {"measurement": "inhibition", "setting": "[4]", "value": -3, "unit": "%"},
      {"measurement": "inhibition", "setting": "[5]", "value": 32.5, "unit": "%"},
      {"measurement": "inhibition", "setting": "[6]", "value": 50.3, "unit": "%"},
      {"measurement": "inhibition", "setting": "[7]", "value": 4.7, "unit": "%"},
      {"measurement": "inhibition", "setting": "[8]", "value": 16.7, "unit": "%"}
    ]},
    {"smiles": "CCN1CCN(Cc2ccc(NC(=O)c3ccc(C)c(/C=C/c4cnc5[nH]ccc5c4OC)c3)cc2C(F)(F)F)CC1", "values": [
      {"measurement": "AUClast", "setting": "[1]", "value": 295, "unit": "ng·h/mL"},
      {"measurement": "inhibition", "setting": "[2]", "value": 12.9, "unit": "%"},
      {"measurement": "inhibition", "setting": "[3]", "value": 25.2, "unit": "%"},
      {"measurement": "inhibition", "setting": "[4]", "value": 7.9, "unit": "%"},
      {"measurement": "inhibition", "setting": "[5]", "value": 14.1, "unit": "%"},
      {"measurement": "inhibition", "setting": "[6]", "value": 23.9, "unit": "%"},
      {"measurement": "inhibition", "setting": "[7]", "value": -7, "unit": "%"},
      {"measurement": "inhibition", "setting": "[8]", "value": 33.4, "unit": "%"}
    ]}
  ]
}
